{"source": "ChEMBL document CHEMBL1649090", "about": "“Discovery of (7R)-14-cyclohexyl-7-{[2-(dimethylamino)ethyl](methyl) amino}-7,8-dihydro-6H-indolo[1,2-e][1,5]benzoxazocine-11-carboxylic acid (MK-3281), a potent and orally bioavailable finger-loop inhibitor of the hepatitis C virus NS5B polymerase” (J Med Chem, 2011)", "key": {"[1]": {"experiment": "Oral bioavailability in Sprague-Dawley rat at 3 mg/kg", "type": "ADME, organism-based", "conditions": "in vivo", "outline": "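Single-dose rat PK with the compound given as its TFA salt to Sprague-Dawley rats (n = 3) in DMSO/PEG400/water 20%/60%/20%. Dosing was 3 mg/kg iv and 3 mg/kg po.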"}, "Hepatitis C virus": {"test_system": "Hepatitis C virus", "experiment": "Antiviral activity against HCV1a", "type": "functional, organism-based, Hepacivirus hominis", "conditions": "subtype 1a"}, "[2]": {"experiment": "Cmax in Sprague-Dawley rat at 3 mg/kg, iv and 3 mg/kg, po", "type": "ADME, organism-based", "conditions": "in vivo", "outline": "(§1)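 Single-dose PK of the bis-HCl salt, n = 3 per species (dog po n = 2). Intravenous doses: rat 3, dog 1, rhesus 2 mg/kg, in DMSO/PEG400/water 20%/60%/20%. Oral doses: rat 3, dog 2, rhesus 4 mg/kg, in PEG400 for rat and dog and PEG400/water 70%/30% for rhesus.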"}, "[3]": {"experiment": "Volume of distribution at steady state in dog at 1 mg/kg, iv and 2 mg/kg, po", "type": "ADME, organism-based, Canis lupus familiaris", "conditions": "in vivo, read-out: Vdss", "outline": "(§2)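 Single iv and single oral doses, given as the bis-HCl salt, in rat, dog and rhesus, n = 3 per species (dog oral n = 2). The iv vehicle was DMSO/PEG400/water 20%/60%/20%. Oral vehicle was PEG400 for rat and dog and PEG400/water 70%/30% for rhesus. Values are mean ± SD.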"}, "[4]": {"experiment": "Terminal half life in dog at 1 mg/kg, iv and 2 mg/kg, po", "type": "ADME, organism-based, Canis lupus familiaris", "conditions": "in vivo", "outline": "as §2"}, "[5]": {"experiment": "Oral bioavailability in dog at 2 mg/kg, po", "type": "ADME, organism-based, Canis lupus familiaris", "conditions": "in vivo", "outline": "as §1"}}, "data": [{"smiles": "CN(C)CCN(C)[C@H]1COc2ccccc2-c2c(C3CCCCC3)c3ccc(C(=O)O)cc3n2C1", "note": "[MK-3281]", "values": [{"measurement": "bioavailability", "setting": "[1]", "value": 49, "unit": "%"}, {"measurement": "EC50", "setting": "Hepatitis C virus", "value": 28, "unit": "nM"}, {"measurement": "Cmax", "setting": "[2]", "value": 500, "unit": "nM"}, {"measurement": "Vd", "setting": "[3]", "value": 2.6, "unit": "L/kg"}, {"measurement": "half-life", "setting": "[4]", "value": 6.1, "unit": "h"}, {"measurement": "bioavailability", "setting": "[5]", "value": 78, "unit": "%"}]}]}
